Measurements reported in ChEMBL document CHEMBL4840316, “Structure-based screening for the discovery of 1,2,4-oxadiazoles as promising hits for the development of new anti-inflammatory agents interfering with eicosanoid biosynthesis pathways” (Eur J Med Chem, 2021).
The source made the active and inactive calls. The rule behind the calls is not given here.

Columns and labels:
[1] = biological target: T1, Prostaglandin E synthase (Homo sapiens) (UniProt O14684); assay: Inhibition of mPGES-1 obtained from IL-beta stimulated human A549 cells microsomes assessed as residual activity by measuring conversion of PGH2 to PGE2 at 10 uM by cell-free RP-HPLC method; settings: Microsome
T1 sequence (whole entry): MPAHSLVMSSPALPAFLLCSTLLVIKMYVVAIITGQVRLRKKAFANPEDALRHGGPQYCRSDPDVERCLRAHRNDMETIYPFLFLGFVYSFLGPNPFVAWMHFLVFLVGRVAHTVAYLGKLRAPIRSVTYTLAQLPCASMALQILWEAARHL
How it was run: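 Microsomes from A549 cells stimulated with IL-1β (1 ng/ml) for 48 h. Diluted in 0.1 M potassium phosphate pH 7.4 with 2.5 mM glutathione. Pre-incubated 15 min on ice with compound (single 10 µM, or 0.03–10 µM for the curve) or 1% DMSO. 20 µM PGH2 added for 1 min; stopped with FeCl3/citric acid containing 11β-PGE2 standard. PGE2 measured by SPE and RP-HPLC. n = 3.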

[2] = biological target: T2, Polyunsaturated fatty acid 5-lipoxygenase (Homo sapiens) (UniProt P09917); assay: Inhibition of 5-LO in A23187-stimulated human intact neutrophils assessed as reduction in LTB4/5-HETE formation by measuring residual activity at 10 uM measured after 20 mins by RP-HPLC method; format: tissue-based; settings: Neutrophil
T2 sequence (whole entry): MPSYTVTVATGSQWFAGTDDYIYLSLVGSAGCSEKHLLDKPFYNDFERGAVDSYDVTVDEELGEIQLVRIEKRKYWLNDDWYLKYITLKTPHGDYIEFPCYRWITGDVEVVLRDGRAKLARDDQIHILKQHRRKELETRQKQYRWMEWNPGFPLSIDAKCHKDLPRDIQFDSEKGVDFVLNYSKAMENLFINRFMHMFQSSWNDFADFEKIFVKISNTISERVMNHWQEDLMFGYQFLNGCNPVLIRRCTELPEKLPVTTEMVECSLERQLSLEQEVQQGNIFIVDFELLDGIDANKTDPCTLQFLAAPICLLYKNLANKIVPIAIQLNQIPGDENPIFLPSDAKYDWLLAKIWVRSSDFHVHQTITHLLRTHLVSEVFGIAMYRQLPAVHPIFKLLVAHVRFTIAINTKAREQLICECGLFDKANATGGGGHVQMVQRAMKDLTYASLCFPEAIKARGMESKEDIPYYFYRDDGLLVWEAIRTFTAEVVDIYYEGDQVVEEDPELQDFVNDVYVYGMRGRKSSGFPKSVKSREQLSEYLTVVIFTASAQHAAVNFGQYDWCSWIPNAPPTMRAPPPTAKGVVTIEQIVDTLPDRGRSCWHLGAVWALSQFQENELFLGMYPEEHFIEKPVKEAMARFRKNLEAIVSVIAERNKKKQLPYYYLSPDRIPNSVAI
How it was run: (§1)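 Human neutrophils at 5 × 10^6/mL in PBS with 0.1% glucose and 1 mM CaCl2. Pre-incubated with compound or 0.1% DMSO for 10 min at 37 °C. Stimulated with 2.5 µM A23187, with or without 20 µM AA, for 10 min at 37 °C. Stopped with cold methanol; PGB1 internal standard. LTB4, its trans isomers and 5-HETE quantified by SPE and RP-HPLC; % of control.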

[3] = biological target: T2, Polyunsaturated fatty acid 5-lipoxygenase (Homo sapiens); assay: Inhibition of 5-LO in A23187/AA-stimulated human intact neutrophils assessed as reduction in LTB4/5-HETE formation by measuring residual activity at 10 uM measured after 20 mins by RP-HPLC method; format: tissue-based; settings: Neutrophil; how it was run: as §1
[4] = biological target: T2, Polyunsaturated fatty acid 5-lipoxygenase (Homo sapiens); assay: Inhibition of 5-LO (unknown origin) expressed in Escherichia coli BL21 assessed as residual activity at 10 uM by RP-HPLC method relative to control
How it was run: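 Human recombinant 5-LO expressed in E. coli BL21 and purified on ATP-agarose. 0.5 µg enzyme in 1 mL PBS + 1 mM EDTA pre-incubated with compound or 0.1% DMSO for 10 min on ice. Reaction started with 20 µM AA and 2 mM CaCl2, run 10 min at 37 °C, stopped with ice-cold methanol. Products analysed; activity as % of control.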

[5] = biological target: T3, Bifunctional epoxide hydrolase 2 (Homo sapiens) (UniProt P34913); assay: Inhibition of recombinant human sEH expressed in sf9 insect cells assessed as residual activity at 10 uM using PHOME as substrate preincubated for 15 mins followed by substrate addition and measured after 60 mins relative to control; settings: time 75.0 min
T3 sequence (whole entry): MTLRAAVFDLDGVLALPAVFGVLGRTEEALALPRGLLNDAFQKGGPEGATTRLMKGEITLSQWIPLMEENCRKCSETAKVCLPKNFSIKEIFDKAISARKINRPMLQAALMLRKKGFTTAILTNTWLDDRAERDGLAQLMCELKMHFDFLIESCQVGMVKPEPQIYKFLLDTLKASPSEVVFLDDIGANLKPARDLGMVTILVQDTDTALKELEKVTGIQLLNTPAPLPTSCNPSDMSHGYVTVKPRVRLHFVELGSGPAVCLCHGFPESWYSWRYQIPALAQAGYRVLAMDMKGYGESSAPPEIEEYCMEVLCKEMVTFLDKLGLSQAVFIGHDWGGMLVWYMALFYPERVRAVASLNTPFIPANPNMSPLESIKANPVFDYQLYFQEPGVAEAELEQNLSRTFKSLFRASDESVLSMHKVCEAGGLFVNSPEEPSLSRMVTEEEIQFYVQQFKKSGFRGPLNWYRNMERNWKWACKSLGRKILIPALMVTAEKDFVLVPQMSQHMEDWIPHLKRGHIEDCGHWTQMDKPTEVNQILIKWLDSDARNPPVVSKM
How it was run: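 Human recombinant sEH from baculovirus-infected Sf9 cells, affinity-purified. Diluted in 25 mM Tris pH 7 with 0.1 mg/mL BSA. Pre-incubated 15 min at room temperature with 10 µM compound or 0.1% DMSO. 50 µM PHOME added, run 60 min at room temperature, stopped with ZnSO4. Fluorescence read at ex 330 / em 465 nm.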

Monocyte = assay: Cytotoxicity against human monocyte cells assessed as cell viability at 10 uM measured after 24 hrs by MTT assay; format: cell-based
How it was run: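 Human monocytes isolated from PBMC by adherence, 0.2 × 10^6 per well in buffer. Exposed to 10 µM compound or 0.5% DMSO for 24 h (37 °C, 5% CO2). MTT for 2 h, then SDS lysis (10%, pH 4.5) for 17 h. Absorbance read at 570 nm; viability as % of vehicle, n = 3.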

A549 = assay: Cytotoxicity against human A549 cells assessed as cell viability at 10 uM measured after 48 hrs by MTT assay; format: cell-based; settings: a549, 48 h
How it was run: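 A549 cells in DMEM + 10% FBS, 2 × 10^4 per well, seeded in triplicate. Exposed to 10 µM compound or 0.1% DMSO for 48 h at 37 °C, 5% CO2. MTT added for 1 h, formazan dissolved in DMSO, absorbance read at 570 nm. Viability given as % of vehicle, n = 3.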

[6] = biological target: Prostaglandin G/H synthase 1 (Ovis aries) (UniProt P05979); assay: Inhibition of ovine COX-1 assessed as residual activity at 10 uM using arachidonic acid as substrate preincubated for 5 mins by RP-HPLC method relative to control; settings: time 10.0 min
Prostaglandin G/H synthase 1 (Ovis aries), sequence (P05979 whole entry, looked up): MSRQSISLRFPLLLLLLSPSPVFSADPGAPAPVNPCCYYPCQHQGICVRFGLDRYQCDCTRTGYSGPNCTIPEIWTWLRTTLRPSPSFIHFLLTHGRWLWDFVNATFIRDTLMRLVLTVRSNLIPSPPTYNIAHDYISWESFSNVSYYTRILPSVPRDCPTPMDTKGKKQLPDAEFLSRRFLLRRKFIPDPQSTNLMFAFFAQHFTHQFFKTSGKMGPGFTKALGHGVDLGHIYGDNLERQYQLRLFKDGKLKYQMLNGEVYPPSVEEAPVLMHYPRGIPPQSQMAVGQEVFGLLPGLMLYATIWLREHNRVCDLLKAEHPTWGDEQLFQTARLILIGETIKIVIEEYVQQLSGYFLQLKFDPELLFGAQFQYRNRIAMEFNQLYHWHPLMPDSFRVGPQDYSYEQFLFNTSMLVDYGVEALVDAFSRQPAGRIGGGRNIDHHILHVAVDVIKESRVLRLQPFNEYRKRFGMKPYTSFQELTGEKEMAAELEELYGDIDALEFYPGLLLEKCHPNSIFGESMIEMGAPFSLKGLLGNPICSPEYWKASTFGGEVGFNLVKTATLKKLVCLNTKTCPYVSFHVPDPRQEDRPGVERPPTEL

Mus musculus [7] = assay: Antiinflammatory activity in zymosan-induced CD-1 mouse peritonitis model assessed as reduction in zymosan-induced IL-6 level in peritoneal exudate at 3 mg/kg, ip treated with compound for 30 mins after 4 to 24 hrs zymosan stimulation by ELISA; format: functional, organism-based
Mus musculus [8] = assay: Antiinflammatory activity in zymosan-induced CD-1 mouse peritonitis model assessed as reduction in zymosan-induced neutrophil recruitment at 10 mg/kg, ip treated with compound for 30 mins after 4 hrs zymosan stimulation by ELISA; format: functional, organism-based
How it was run: (§2)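 Male CD-1 mice (10–14 wk, 25–30 g), n = 6/group, injected i.p. with boiled zymosan A (500 mg/kg in PBS). Compound (0.1–10 mg/kg, DMSO/saline 1:3) given i.p. 30 min afterwards. Peritoneal lavage with 2 mL PBS at 4 or 24 h. Total leukocytes counted by automated counter with trypan blue, normalized to exudate. Mean ± S.D.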

Mus musculus [9] = assay: Antiinflammatory activity in zymosan-induced CD-1 mouse peritonitis model assessed as reduction in zymosan-induced neutrophil recruitment at 10 mg/kg, ip treated with compound for 30 mins after 24 hrs zymosan stimulation by ELISA; format: functional, organism-based; how it was run: as §2
Mus musculus [10] = assay: Antiinflammatory activity in zymosan-induced CD-1 mouse peritonitis model assessed as reduction in zymosan-induced IL-1beta level in peritoneal exudate at 3 mg/kg, ip treated with compound for 30 mins after 4 to 24 hrs zymosan stimulation by ELISA; format: functional, organism-based
Mus musculus [11] = assay: Antiinflammatory activity in zymosan-induced CD-1 mouse peritonitis model assessed as reduction in zymosan-induced TNF-alpha level in peritoneal exudate at 3 mg/kg, ip treated with compound for 30 mins after 4 to 24 hrs zymosan stimulation by ELISA; format: functional, organism-based

| Compound | Activity [1] | Activity [2] | Activity [3] | other results |
| --- | --- | --- | --- | --- |
| CC(=O)N1C[C@H](O)C[C@H]1c1nc(-c2ccc(-c3ccsc3)cc2)no1 | 82.2% | 92.6% | 89.5% |  |
| CC(c1ccc(O)cc1)c1nc(-c2ccc(-c3ccsc3)cc2)no1 (configuration not stated) | 62.9% | 6.02% | 7.54% | Activity [4]: 61.8%; Activity [5]: > 50%; Activity (Monocyte): Non-Toxic; Activity (A549): Non-Toxic; Activity [6]: 22.5% |
| OCc1ccc(Cc2nc(-c3ccc(-c4ccsc4)cc3)no2)cc1 | 93.1% | 73.6% | 65.2% |  |
| CC(N)(Cc1ccc(O)cc1)c1nc(-c2ccc(-c3ccsc3)cc2)no1 (configuration not stated) | 84.7% | 78% | 61.3% |  |
| Nc1ccc(O)c(-c2nc(-c3ccc(-c4ccsc4)cc3)no2)c1 | 81.9% | 84.3% | 29.6% |  |
| Oc1cccc(-c2nc(-c3ccc(-c4ccsc4)cc3)no2)c1 | 84.1% | > 100% | > 100% |  |
| C[C@@H]1C[C@H]2[C@@H]3CCC4=CC(=O)C=C[C@]4(C)[C@@]3(F)[C@@H](O)C[C@]2(C)[C@@]1(O)C(=O)CO |  |  |  | Activity (Mus musculus [7]): Active; Activity (Mus musculus [8]): Active; Activity (Mus musculus [9]): Active; Activity (Mus musculus [10]): Active; Activity (Mus musculus [11]): Active |
| N[C@@H](Cc1ccc(O)cc1)c1nc(-c2ccc(-c3ccsc3)cc2)no1 | 82.7% | 95% | 74.4% |  |
| c1cc(-c2nc(-c3ccc(-c4ccsc4)cc3)no2)c2cc[nH]c2c1 | 63.2% | 59.7% | 99.3% |  |
| N[C@H](c1ccc(O)cc1)c1nc(-c2ccc(-c3ccsc3)cc2)no1 | 67.6% | 47.5% | 50.3% |  |
